High-throughput results: PubChem BioAssay, several laboratories
Rows were chosen to be rich in hits. Some 5.3% of all compounds tested hit in one or more screens of this group.
Calb FLC = affects C. albicans growth with fluconazole | C. albicans CaCi-2 (fluconazole-resistant clinical isolate) + fluconazole, Alamar Blue growth, 48 h | 0.57% of 300,000 active | growth inhibition, % (no concentration beside the values);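 active = growth inhibition above about 58% in most replicates, limit read from the data, passing the limit was not always enough; inconclusive = exactly half the replicates above a set limit; inactive = most replicates below a set limit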;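 also: all wells also contain fluconazole at 8 µg/ml as a sub-toxic cotreatment; 0% = median of DMSO wells and 100% = median of geldanamycin control wells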
Beta apoptosis = beta cell apoptosis inhibition. INS-1E cytokine-induced death, ATP luminescence, 48 h; percent of positive-control rescue, neutral wells zero. protection from apoptosis, % (test concentration not listed). 0.8% of 300,000 active;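 active = Every replicate reaches about 75%, or at least half do and their mean reaches it too, limit read from the data; inconclusive = At least half of replicates reach the limit but their mean does not; inactive = Under half of replicates reach the limit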;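 also: 0% = cytokine-treated negative control wells and 100% = positive control rescue; higher means more ATP so stronger rescue from cytokine killing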
Mdm2-MdmX inh = human Mdm2/MdmX binding inhibition; SaOS-2 split-luciferase Mdm2/MdmX complementation, luminescence; inhibition, % at 8 µM; 3% of 330,000 active; AID 485346;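 active = inhibition of at least 50% at 8 µM in the primary screen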
Target sequence (O15151 whole entry, looked up): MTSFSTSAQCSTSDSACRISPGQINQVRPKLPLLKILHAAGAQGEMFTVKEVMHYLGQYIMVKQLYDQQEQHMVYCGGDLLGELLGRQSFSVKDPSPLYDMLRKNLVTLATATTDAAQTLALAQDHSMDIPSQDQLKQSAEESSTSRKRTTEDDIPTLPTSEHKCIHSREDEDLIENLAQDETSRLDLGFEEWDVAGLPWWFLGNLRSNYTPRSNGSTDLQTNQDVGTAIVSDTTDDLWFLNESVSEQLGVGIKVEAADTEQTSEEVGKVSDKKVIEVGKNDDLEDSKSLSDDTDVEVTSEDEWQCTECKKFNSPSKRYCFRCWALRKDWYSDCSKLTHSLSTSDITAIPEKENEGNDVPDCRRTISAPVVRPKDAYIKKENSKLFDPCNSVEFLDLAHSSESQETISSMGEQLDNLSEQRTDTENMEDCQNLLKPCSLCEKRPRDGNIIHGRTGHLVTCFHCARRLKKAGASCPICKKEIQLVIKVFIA
Target sequence (Q00987 whole entry, looked up): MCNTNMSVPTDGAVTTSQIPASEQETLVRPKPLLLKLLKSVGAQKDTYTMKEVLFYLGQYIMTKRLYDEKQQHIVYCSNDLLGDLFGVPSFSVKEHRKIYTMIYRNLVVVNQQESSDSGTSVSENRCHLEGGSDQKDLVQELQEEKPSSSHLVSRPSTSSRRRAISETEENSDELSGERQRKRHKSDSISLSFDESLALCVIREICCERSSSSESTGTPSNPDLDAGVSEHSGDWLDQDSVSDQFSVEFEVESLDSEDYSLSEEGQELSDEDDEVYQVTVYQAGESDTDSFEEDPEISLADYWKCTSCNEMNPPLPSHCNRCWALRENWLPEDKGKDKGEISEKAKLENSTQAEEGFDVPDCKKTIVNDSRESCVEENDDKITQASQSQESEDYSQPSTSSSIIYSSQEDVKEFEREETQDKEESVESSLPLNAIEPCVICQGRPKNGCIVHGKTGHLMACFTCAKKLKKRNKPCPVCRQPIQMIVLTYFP
CSC inhib = cancer stem cell inhibition; inhibition, % at 7.5 µM; 1.1% of 300,000 active; AID 2717; cancer stem cell-like cells viability, luminescence; in the data active = inhibition above about 75%; inconclusive = no clear call, values can overlap the other calls; tested in HMLE shEcad cells
NLRP3 yeast inh = inhibitors of NALP3 inflammasome in yeast; Yeast reconstituted NLRP3/ASC/caspase-1, beta-gal luminescence, 24 h; inhibition, % at 10 µM; 0.39% of 330,000 active; AID 2825;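 active = inhibition of 50% or more; inactive = inhibition below 50%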;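 also: plate controls were induced DMSO wells for no effect and uninduced yeast grown without galactose for full effect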
T cruzi repl = blocks replication of Trypanosoma cruzi. T. cruzi beta-gal in NIH3T3, luminescence, 90 h. inhibition, % (test concentration not listed). 1.4% of 300,000 active;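 active = mean inhibition across valid replicates above about 55%, limit read from the data; inconclusive = mean below that limit but half or more replicates reach it; inactive = mean below it, under half of replicates reach it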;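 also: signal also drops with host cell toxicity which is not excluded here; 0% = plate median of DMSO wells and 100% = zero luminescence signal; higher percent means less beta-gal luminescence so fewer parasites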
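Material: NIH/3T3 host cells with β-galactosidase reporter T. cruzi; Input: 5,000 host fibroblasts per well; Medium: DMEM, 2% fetal bovine serum; Compound: 50 nL DMSO compound solution per well; Schedule: 3 h host attachment, then at least 90 h co-culture; Detection: luminescent β-galactosidase signal after 60 min lysis.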
NALP3 yeast conf = confirmation of NALP3 inhibitors in yeast | shares compounds with NLRP3 yeast inh | yeast expressing human NALP3, luminescence | inhibition, % at 10 µM | 81% of 1,300 active | AID 435006; in the data active = inhibition above about 48%
Casp1-ASC yeast = caspase-1-ASC yeast counter-screen hit; shares compounds with NLRP3 yeast inh; yeast expressing Caspase-1-ASC, luminescence counter screen; inhibition, % at 10 µM; 66% of 1,000 active; AID 488784
NALP3 yeast rt = yeast NALP3 inhibition, confirmed on retest; yeast expressing human NALP3, luminescence read-out; inhibition, % at 10 µM; shares compounds with NLRP3 yeast inh; 53% of 1,000 active
Mdm2-MdmX conf = human Mdm2/MdmX binding inhibition, confirmed; shares compounds with Mdm2-MdmX inh; luminescent assay; inhibition, % at 8 µM; 55% of 10,000 active; AID 489028; in the data active = inhibition above about 40%
Full FLuc ctr = counter-screen for Mdm2/MdmX inhibitors: full-length luciferase; shares compounds with Mdm2-MdmX inh; SaOS-2 full-length luciferase counterscreen, luminescence; inhibition, % at 8 µM; 77% of 6,200 active;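 active = mean inhibition at 8 µM reaching about 37%, which flags the compound as non-specific, limit read from the data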;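 also: p53-null SaOS-2 cells with luciferase driven by a doxycycline-inducible promoter; compound on cells about two nights before reading with doxycycline added after day one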
* marks the source's active call; other numbers are inactive results; ? = inconclusive; . = no result shown. Rule as the data show it, unless noted: active = inhibition above about 50%; inactive = the rest.

SMILES | Calb FLC | Beta apoptosis | Mdm2-MdmX inh | CSC inhib | NLRP3 yeast inh | T cruzi repl | NALP3 yeast conf | Casp1-ASC yeast | NALP3 yeast rt | others
CN1/C(=C\C=C\C2=[N+](C)c3ccc4ccccc4c3C2(C)C)C(C)(C)c2ccccc21 | . | 100* | 100* | 115* | 53* | . | 53* | . | . | Mdm2-MdmX conf=100*;Full FLuc ctr=0
O=C(CCc1nnc2ccc(NCc3ccccc3Cl)nn12)N1CCC2(CC1)OCCO2 | 14 | -3 | 15 | 0 | -5 | -7 | . | . | .
Cc1ccc(Cl)cc1N1CCN(CCN)CC1 | -2 | -1 | 11 | -7 | 59* | 7 | 57* | 58* | 67*
COc1cc2c(cc1OC)CN(c1ccc([N+](=O)[O-])c(C(F)(F)F)c1)CC2 | -9 | -4 | 59* | 0 | 50* | -6 | 23 | . | . | Mdm2-MdmX conf=-2
C[C@]12CCC(OC(=O)CCC(=O)O)CC1=CCC1C2CC[C@]2(C)C(=O)CCC12 (stereo not given in full) | 21 | -4 | 2 | -17 | 59* | -2 | 66* | 57* | 48
O=[N+]([O-])c1ccc(N2CCCC2)c(F)c1Br | ? | 24 | 12 | -3 | 52* | -9 | 60* | 72* | 62*
CC(=O)OCC(=O)[C@H]1CC[C@H]2[C@@H]3CC[C@H]4C[C@H](O)CC[C@]4(C)[C@H]3C(=O)C[C@]12C | . | 7 | -12 | -12 | 56* | . | 71* | 53* | 53*
CN1CCN(c2ccc(Cl)cc2N)CC1 | 36 | 1 | 12 | -1 | 27 | 27 | . | . | .
C[C@]12CCC3[C@@H](CC[C@@H]4C[C@H](O)CC[C@]34C)[C@@H]1CCC2=O (stereo not given in full) | . | -2 | -17 | -5 | 67* | . | 61* | 71* | 61*
CC12CCC3C(CC=C4CC5(CCC43C)OCCO5)C1CCC2=O (stereo not given) | 0 | -5 | 21 | -18 | 62* | -4 | 75* | . | .
c1ccc2sc(NC3=NCCN3)nc2c1 | 0 | 0 | -8 | -30 | 97* | -15 | 95* | 99* | 98*
C=C(C)Cn1c(=O)n(CC2CS2)c2ccccc21 (stereo not given) | 5 | -6 | 0 | -4 | 4 | -14 | . | . | .
CN(C=O)CP(=O)(O)CN(C)C=O | -5 | 2 | -3 | -9 | -11 | -11 | . | . | .
C[C@]12CCC3C(C[C@@H](O)[C@H]4C[C@@H](O)CC[C@]34C)C1CC[C@@H]2O (stereo not given in full) | . | 3 | -9 | -11 | 29 | . | . | . | .
C[C@]1(O)CCC2C3CC[C@H]4C[C@@H](OC(=O)CNC(=O)CN)CC[C@]4(C)C3CC[C@@]21C (stereo not given in full) | . | 2 | 15 | -12 | 56* | . | 71* | . | .
Cn1c(O)c(C=Nc2ccccc2-c2ccccc2)c(=O)n(C)c1=O | 2 | . | 13 | -7 | 12 | -24 | . | . | .
C[C@]12CCC3C(CC[C@H]4C[C@@H](O)CC[C@]34C)C1CC[C@@H]2OC(=O)[C@H](N)CCCCN (stereo not given in full) | . | 9 | 43 | 10 | 66* | . | 57* | . | .
Clc1ccc2c(c1)C(c1ccccc1Cl)=NCc1nnc(Br)n1-2 | 28 | 16 | 14 | 8 | -37 | 13 | . | . | .
CC1(C)C[C@H]2C=C(C=O)[C@]3(C=O)C[C@]3(C)[C@H]2C1 | -16 | 105* | 100* | -6 | 84* | ? | 63* | . | . | Mdm2-MdmX conf=100*;Full FLuc ctr=-1
COc1cc(OC)c(OC)cc1CN1CCN(C(=O)Cc2ccccc2)CC1 | 0 | -8 | 7 | -19 | 6 | 3 | . | . | .
COc1ccc(/C=C/C2=CCN(C)CC2)cc1 | -4 | -5 | 11 | 55 | 1 | 21 | . | . | .
O=C1c2ccccc2C(=O)N1Cc1nc2ccccc2c(=O)n1-c1ccc(Br)cn1 | -6 | -7 | 15 | -10 | 61* | 7 | 74* | 35 | 34
COc1ccc(-n2c(CN3CCOCC3)nc3ccccc3c2=O)c(OC)c1 | 17 | 1 | 10 | -16 | 6 | -6 | . | . | .
CCCCn1c(O)c(C=NC2CCCCC2N)c(=O)[nH]c1=O (stereo not given) | 0 | -3 | 16 | . | 25 | 4 | . | . | .
Cn1c(O)c(C(=O)c2ccccc2)c(=O)n(C)c1=O | -2 | -1 | -13 | -12 | 13 | -1 | . | . | .
SMILES | Calb FLC | Beta apoptosis | Mdm2-MdmX inh | CSC inhib | NLRP3 yeast inh | T cruzi repl | NALP3 yeast conf | Casp1-ASC yeast | NALP3 yeast rt | others
COCCO[C@H]1CC[C@@]2(C)C(=CCC3C2CC[C@@]2(C)C3CC[C@]2(C)O)C1 (stereo not given in full) | . | -1 | 1 | 35 | 41 | . | . | . | .
Nc1c2c(nc3sc4c(c13)CCCC4)CCCC2 | 4 | 3 | -18 | 16 | 71* | 33 | 82* | 54* | 57*
CCOC(=O)C1=Nc2ccccc2/C1=C\c1c(O)n(C)c(=O)n(C)c1=O | -3 | -10 | 21 | -4 | 53* | -11 | 45 | . | .
Clc1ccccc1CNC1CN2CCC1CC2 (stereo not given) | 18 | -2 | 17 | 1 | -9 | -4 | . | . | .
Oc1c(Br)c(Br)c(Br)c(Br)c1Br | . | -1 | 21 | 101* | 66* | . | 71* | 74* | 91*
COC(=O)C1=C(c2ccc(F)cc2OCc2ccccc2)C[C@@H]2CC[C@H]1N2C(=O)N1CCC(C)CC1 | . | 0 | 23 | 14 | 6 | . | . | . | .
C[C@]12CC[C@H](OC(=O)CCC(=O)O)CC1=CCC1C2CC[C@@]2(C)C1CC[C@@H]2OC(=O)CCC(=O)O (stereo not given in full) | . | -1 | 16 | -25 | 37 | . | . | . | .
NC(N)=N/N=C/c1ccc(N2CCOCC2)cc1 | 8 | -1 | 39 | 4 | 21 | 28 | . | . | .
Cc1cccc(N2C(=O)NC(=O)/C(=C\C=C\c3ccco3)C2=O)c1 | 3 | 30 | 27 | ? | 18 | -32 | . | . | .
C[C@]12CC[C@H](O)C[C@@H]1CC[C@@H]1[C@@H]2CC[C@]2(C)C(=O)CC[C@@H]12 | . | 0 | 4 | -2 | 67* | 8 | 62* | 62* | 42
COc1ccc2nc(NC3=NCCN3)sc2c1 | 23 | 0 | -72 | 4 | 95* | -7 | -25 | . | .
Cc1ccc(C2(O)CN3CCC2CC3)cc1 (stereo not given) | -1 | 4 | 6 | -5 | 23 | -13 | . | . | .
Cc1ccc(C[n+]2c(-c3ccc(C)cc3)cc(-c3ccc(C)cc3)cc2-c2ccc(C)cc2)cc1 | 3 | 118* | 100* | -5 | 78* | 47 | 76* | 72* | 75* | Mdm2-MdmX conf=98*;Full FLuc ctr=8
